# Measurements as given in ChEMBL document CHEMBL3627613, “4-Aminoquinoline derivatives as novel Mycobacterium tuberculosis GyrB inhibitors: Structural optimization, synthesis and biological evaluation” (Eur J Med Chem, 2015).
# Columns and labels:
# [1] = Cytotoxicity against mouse RAW264.7 cells assessed as inhibition of cell viability at 50 uM incubated for 48 hrs at 37 degC by MTT assay relative to control; assay type: cell-based; conditions: read-out: INH
# Summary of the method: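 RAW 264.7 mouse macrophages, 5×10^5 cells per well, exposed to compound for 48 h at 37 °C under 5% CO2. MTT added 4 h before the end. Formazan dissolved in DMSO and absorbance read at 560 nm against blank. Triplicates, run twice.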
# [2] = biological target: DNA gyrase subunit A/DNA gyrase subunit B (Mycobacterium tuberculosis (strain ATCC 25618 / H37Rv), UniProt P9WG45+P9WG47); assay: Inhibition of DNA gyrase GyrA/GyrB in Mycobacterium tuberculosis incubated for 30 mins assessed as reduction in supercoiling of relaxed relaxed pBR322 DNA by ethidium bromide staining based agarose gel electrophoresis method
# Chain of DNA gyrase subunit A/DNA gyrase subunit B (P9WG45 whole entry): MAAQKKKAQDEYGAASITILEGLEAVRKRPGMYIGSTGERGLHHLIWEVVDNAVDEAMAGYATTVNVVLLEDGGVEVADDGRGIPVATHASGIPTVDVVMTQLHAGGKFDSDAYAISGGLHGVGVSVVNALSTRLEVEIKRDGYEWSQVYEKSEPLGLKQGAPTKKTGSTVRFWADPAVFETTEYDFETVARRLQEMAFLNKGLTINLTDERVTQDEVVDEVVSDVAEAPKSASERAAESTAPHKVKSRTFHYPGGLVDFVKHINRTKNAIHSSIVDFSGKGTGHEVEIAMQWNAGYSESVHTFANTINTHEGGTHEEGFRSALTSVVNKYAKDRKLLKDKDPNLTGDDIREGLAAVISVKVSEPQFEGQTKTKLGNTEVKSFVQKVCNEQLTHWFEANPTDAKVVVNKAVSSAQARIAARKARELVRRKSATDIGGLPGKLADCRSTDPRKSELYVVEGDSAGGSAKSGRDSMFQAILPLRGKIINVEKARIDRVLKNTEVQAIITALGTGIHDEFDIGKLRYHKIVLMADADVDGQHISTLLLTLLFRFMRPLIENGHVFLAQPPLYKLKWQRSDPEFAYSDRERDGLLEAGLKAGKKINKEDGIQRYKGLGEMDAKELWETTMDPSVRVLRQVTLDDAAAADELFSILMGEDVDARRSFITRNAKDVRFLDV
# Chain of DNA gyrase subunit A/DNA gyrase subunit B (P9WG47 whole entry): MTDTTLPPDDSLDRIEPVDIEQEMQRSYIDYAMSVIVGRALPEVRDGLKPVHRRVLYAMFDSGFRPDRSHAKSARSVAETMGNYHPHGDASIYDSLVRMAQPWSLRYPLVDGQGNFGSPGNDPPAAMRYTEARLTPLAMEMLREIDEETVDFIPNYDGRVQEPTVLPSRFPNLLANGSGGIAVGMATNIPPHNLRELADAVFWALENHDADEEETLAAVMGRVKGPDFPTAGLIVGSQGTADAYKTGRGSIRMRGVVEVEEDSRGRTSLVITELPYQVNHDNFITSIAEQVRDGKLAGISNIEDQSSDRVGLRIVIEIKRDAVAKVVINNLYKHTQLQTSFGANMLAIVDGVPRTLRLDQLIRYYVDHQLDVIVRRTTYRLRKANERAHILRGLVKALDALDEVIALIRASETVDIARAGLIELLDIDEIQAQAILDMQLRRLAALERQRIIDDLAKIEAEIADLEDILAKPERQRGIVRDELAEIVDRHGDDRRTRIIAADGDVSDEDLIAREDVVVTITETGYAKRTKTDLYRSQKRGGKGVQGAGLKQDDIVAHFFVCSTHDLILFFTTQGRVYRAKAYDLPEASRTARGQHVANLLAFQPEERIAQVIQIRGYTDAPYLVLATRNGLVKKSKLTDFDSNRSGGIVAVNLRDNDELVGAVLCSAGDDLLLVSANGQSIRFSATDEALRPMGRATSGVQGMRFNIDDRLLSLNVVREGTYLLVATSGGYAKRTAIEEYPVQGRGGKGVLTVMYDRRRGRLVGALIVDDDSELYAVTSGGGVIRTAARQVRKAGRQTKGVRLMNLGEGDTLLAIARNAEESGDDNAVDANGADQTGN
# [3] = tested on: Mycobacterium tuberculosis; assay: Antimycobacterial activity against Mycobacterium tuberculosis H37Rv assessed as growth inhibition incubated for 7 days by microplate alamar blue assay; assay type: functional; conditions: 168 h
# Summary of the method: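 M. tuberculosis H37Rv inoculum from fresh LJ medium, resuspended in 7H9 broth (0.1% casitone, 0.5% glycerol, OADC), set to McFarland No. 1 and diluted 1:20. Two-fold serial compound dilutions in 7H9-S, with growth and sterile controls. Incubated 7 days at 37 °C, then alamar blue overnight. MIC is the lowest concentration preventing the blue-to-pink colour change.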
# DNA gyrase subunit B = DNA gyrase subunit B (Mycobacterium smegmatis, UniProt P0C559); assay: Inhibition of Mycobacterium smegmatis DNA gyrase B expressed in Escherichia coli BL21 (DE3) pLysS cells assessed as reduction in ATPase activity incubated for 100 mins by inorganic phosphate detection assay; parameters: species or system Mycolicibacterium smegmatis
# Chain of DNA gyrase subunit B (P0C559 whole entry): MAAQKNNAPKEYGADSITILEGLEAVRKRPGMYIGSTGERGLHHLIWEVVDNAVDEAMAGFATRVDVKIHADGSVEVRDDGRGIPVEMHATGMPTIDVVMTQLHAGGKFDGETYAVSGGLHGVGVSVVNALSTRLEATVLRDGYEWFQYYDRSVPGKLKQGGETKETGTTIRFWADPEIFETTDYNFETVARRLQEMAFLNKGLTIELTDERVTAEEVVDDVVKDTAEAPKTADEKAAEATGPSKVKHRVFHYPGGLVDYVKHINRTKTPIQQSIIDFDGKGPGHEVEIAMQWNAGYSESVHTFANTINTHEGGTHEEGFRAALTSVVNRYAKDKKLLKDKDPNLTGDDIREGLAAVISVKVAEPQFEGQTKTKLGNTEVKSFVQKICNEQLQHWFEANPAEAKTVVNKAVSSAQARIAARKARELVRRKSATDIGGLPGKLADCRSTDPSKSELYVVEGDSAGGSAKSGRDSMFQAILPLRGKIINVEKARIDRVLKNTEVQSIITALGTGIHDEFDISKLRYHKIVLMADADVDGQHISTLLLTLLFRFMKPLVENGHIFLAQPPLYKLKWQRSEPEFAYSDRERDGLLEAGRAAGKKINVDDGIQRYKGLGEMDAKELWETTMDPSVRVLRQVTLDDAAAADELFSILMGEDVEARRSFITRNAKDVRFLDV
Structure (SMILES),"cytotoxicity at 48 h, 50 µM [1] [%]",IC50 [2] [µM],MIC [3] [µM],IC50 (DNA gyrase subunit B) [µM]
O=C(O)c1cnc2ccc(F)cc2c1Nc1ccc(NCCCN2CCOCC2)cc1,13.1,4.44,29.5,15
CO[C@@H]1[C@@H](OC(N)=O)[C@@H](O)[C@H](Oc2ccc3c(O)c(NC(=O)c4ccc(O)c(CC=C(C)C)c4)c(=O)oc3c2C)OC1(C)C [NOVOBIOCIN],,,> 200,
COc1ccc2ncc(C(=O)NN)c(Nc3ccc(NCCCN4CCOCC4)cc3)c2c1,9.59,15.3,27.8,44.9
CCN1CCN(CCCOc2ccc(Nc3c(C(=O)NN)cnc4ccc(F)cc34)cc2)CC1,11.9,2.96,3.34,2.92
CO[C@H]1/C=C/O[C@@]2(C)Oc3c(C)c(O)c4c(O)c(c(/C=N/N5CCN(C)CC5)c(O)c4c3C2=O)NC(=O)/C(C)=C\C=C\[C@H](C)[C@H](O)[C@@H](C)[C@@H](O)[C@@H](C)[C@H](OC(C)=O)[C@@H]1C [RIFAMPIN],,,0.23,
NNC(=O)c1cnc2ccccc2c1Nc1ccc(NCCCN2CCOCC2)cc1,6.48,22.9,44.9,> 50
CCN1CCN(CCCNc2ccc(Nc3c(C(=O)O)cnc4ccccc34)cc2)CC1,32.3,5.88,11.8,11.3
CCOC(=O)c1cnc2ccccc2c1Nc1ccc(OCCCN2CCOCC2)cc1,17.7,7.53,28.7,22.8
CCOC(=O)c1cnc2ccc(C(F)(F)F)cc2c1Nc1ccc(NCCCN2CCN(CC)CC2)cc1,20.1,3.77,1.47,8.82
CCOC(=O)c1cnc2ccc(C(F)(F)F)cc2c1Nc1ccc(NCCCN2CCOCC2)cc1,20.2,3.12,49.8,6.62
NNC(=O)c1cnc2ccccc2c1Nc1ccc(OCCCN2CCOCC2)cc1,44.6,0.72,2.4,0.97
CCOC(=O)c1cnc2ccc(C(F)(F)F)cc2c1Nc1ccc(OCCCN2CCOCC2)cc1,20.2,16.4,43.1,38.8
CCOC(=O)c1cnc2ccccc2c1Nc1ccc(NCCCN2CCOCC2)cc1,1.82,8.73,14.4,17.9
CCN1CCN(CCCNc2ccc(Nc3c(C(=O)NN)cnc4ccc(OC)cc34)cc2)CC1,2.56,2.55,13.1,3.26
COc1c(N2C[C@@H]3CCCN[C@@H]3C2)c(F)cc2c(=O)c(C(=O)O)cn(C3CC3)c12 [MOXIFLOXACIN],,,1.26,> 50
NNC(=O)c1cnc2ccc(C(F)(F)F)cc2c1Nc1ccc(NCCCN2CCOCC2)cc1,7.94,19.9,25.6,47.2
CCOC(=O)c1cnc2ccc(F)cc2c1Nc1ccc(NCCCN2CCOCC2)cc1,19.6,4.61,13.4,11.3
CCOC(=O)c1cnc2ccc(OC)cc2c1Nc1ccc(OCCCN2CCOCC2)cc1,21.2,13.3,13.3,14.9
CCN1CCN(CCCOc2ccc(Nc3c(C(=O)NN)cnc4ccccc34)cc2)CC1,18.2,16.7,13.9,28.4
CCN1CCN(CCCOc2ccc(Nc3c(C(=O)O)cnc4ccc(C(F)(F)F)cc34)cc2)CC1,13.4,3.54,19.8,7.91
CCOC(=O)c1cnc2ccc(OC)cc2c1Nc1ccc(NCCCN2CCOCC2)cc1,19.3,9.32,23.4,22.3
CCOC(=O)c1cnc2ccccc2c1Nc1ccc(OCCCN2CCN(CC)CC2)cc1,21.4,23.9,13.5,> 50
CCOC(=O)c1cnc2ccc(F)cc2c1Nc1ccc(OCCCN2CCN(CC)CC2)cc1,21.6,11.8,3.25,23.6
CCN1CCN(CCCOc2ccc(Nc3c(C(=O)NN)cnc4ccc(OC)cc34)cc2)CC1,2.72,5.89,11.6,12.6
CCN1CCN(CCCNc2ccc(Nc3c(C(=O)NN)cnc4ccc(C(F)(F)F)cc34)cc2)CC1,1.59,11,30,26.3

Structure (SMILES),"cytotoxicity at 48 h, 50 µM [1] [%]",IC50 [2] [µM],MIC [3] [µM],IC50 (DNA gyrase subunit B) [µM]
CCN1CCN(CCCNc2ccc(Nc3c(C(=O)NN)cnc4ccccc34)cc2)CC1,3.36,9.42,13.5,10.8
CCN1CCN(CCCNc2ccc(Nc3c(C(=O)O)cnc4ccc(OC)cc34)cc2)CC1,20.1,0.93,3.48,1.32
NNC(=O)c1cnc2ccc(F)cc2c1Nc1ccc(OCCCN2CCOCC2)cc1,13.7,21.4,28.4,20.9
CCOC(=O)c1cnc2ccccc2c1Nc1ccc(NCCCN2CCN(CC)CC2)cc1,20.4,3.25,6.77,11.7
COc1ccc2ncc(C(=O)O)c(Nc3ccc(NCCCN4CCOCC4)cc3)c2c1,16.1,12.6,28.6,38.9
CCOC(=O)c1cnc2ccc(OC)cc2c1Nc1ccc(NCCCN2CCN(CC)CC2)cc1,21.4,8.52,25.4,9.55
COc1ccc2ncc(C(=O)NN)c(Nc3ccc(OCCCN4CCOCC4)cc3)c2c1,6.26,10.4,55.4,10.6
CCOC(=O)c1cnc2ccc(C(F)(F)F)cc2c1Nc1ccc(OCCCN2CCN(CC)CC2)cc1,27.3,0.69,2.94,0.97
NNC(=O)c1cnc2ccc(C(F)(F)F)cc2c1Nc1ccc(OCCCN2CCOCC2)cc1,0.07,19.9,36.4,38.7
NNC(=O)c1cnc2ccc(F)cc2c1Nc1ccc(NCCCN2CCOCC2)cc1,29.1,10.6,23.6,18.7
O=C(O)c1cnc2ccc(C(F)(F)F)cc2c1Nc1ccc(NCCCN2CCOCC2)cc1,19.1,3.77,6.59,7.89
O=C(O)c1cnc2ccc(F)cc2c1Nc1ccc(OCCCN2CCOCC2)cc1,10.8,16.9,14.7,31.3
CCN1CCN(CCCOc2ccc(Nc3c(C(=O)NN)cnc4ccc(C(F)(F)F)cc34)cc2)CC1,20.1,9.33,11.5,11.9
COc1ccc2ncc(C(=O)O)c(Nc3ccc(OCCCN4CCOCC4)cc3)c2c1,11.4,12.9,57.1,20.6
CCN1CCN(CCCNc2ccc(Nc3c(C(=O)NN)cnc4ccc(F)cc34)cc2)CC1,6.11,0.82,3.3,1.15
CCOC(=O)c1cnc2ccc(OC)cc2c1Nc1ccc(OCCCN2CCN(CC)CC2)cc1,21.6,6.85,11.6,15.9
CCOC(=O)c1cnc2ccc(F)cc2c1Nc1ccc(NCCCN2CCN(CC)CC2)cc1,20.2,7.99,13,16.9
CCN1CCN(CCCOc2ccc(Nc3c(C(=O)O)cnc4ccccc34)cc2)CC1,13.4,10.2,27.2,21.7
CCOC(=O)c1cnc2ccc(F)cc2c1Nc1ccc(OCCCN2CCOCC2)cc1,44.1,7.63,21.7,16.9
O=C(O)c1cnc2ccccc2c1Nc1ccc(OCCCN2CCOCC2)cc1,11.3,21.8,30.7,> 50
CCN1CCN(CCCOc2ccc(Nc3c(C(=O)O)cnc4ccc(F)cc34)cc2)CC1,24.2,5.96,6.91,6.82
O=C(O)c1cnc2ccccc2c1Nc1ccc(NCCCN2CCOCC2)cc1,0.55,5.56,7.69,11.3
NNC(=O)c1ccncc1 [ISONIAZID],,,0.66,
O=C(O)c1cnc2ccc(C(F)(F)F)cc2c1Nc1ccc(OCCCN2CCOCC2)cc1,22.6,14.3,13.2,27.8
